Bioassay records from PubChem.
Compounds with a hit are over-represented: about 5.1% of the library has one in this group of screens.
STAT1 act-1 – STAT1 signaling activation | NIH 3T3 STAT1-luciferase reporter, IFN-gamma, luminescence; 100% = IFN-gamma alone, no compound | activation (% of control), % at 5.5 µM | hit rate 2.6% among 200,000 | AID 932;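 active = activation above the screen-wide mean activation plus 3 SD, cut at about 130% in these data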
STAT3 blocker – STAT3 signaling inhibition | U3A cells, IL-6 STAT3-luciferase reporter, luminescence; host cell line lacks STAT1 | inhibition, % at 5.5 µM | hit rate 0.89% among 190,000 | AID 862;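 active = inhibition above the mean inhibition across all screened compounds plus 3 SD, cut at about 44% in these data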
STAT1 blocker – STAT1 signaling inhibition. NIH 3T3 STAT1-luciferase reporter, IFN-gamma, luminescence. inhibition, % at 5.5 µM. hit rate 0.35% among 200,000. AID 920;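 active = inhibition above a set limit, the mean inhibition across all tested compounds plus 3 SD, cut at about 34% in these data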
NF-kB neuron act – NF-kB expression increase, human neuronal cells. hit rate 1.6% among 190,000. NF-kB reporter expression; active compounds read high. fold change at 12.5 µM; in the data active = fold change above about 3.3
STAT3 act-1 – activators of IL-6 induced STAT3 signaling; hit rate 0.91% among 190,000; AID 871; U3A cells, IL-6 STAT3-luciferase reporter, luminescence; 100% = signal with IL-6 EC80 alone; activation (% of control), % at 5.6 µM;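 active = activation above the screen-wide mean of compound activation plus 3 SD, cut at about 130% in these data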
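Test system: Human STAT1-deficient U3A cells with stable STAT3-luciferase reporter | Also added: Interleukin-6, 33 ng/mL | Timing: Compound pre-incubation 1 h before IL-6, then 6 h stimulation at 37 °C | Technique: Luciferase reporter luminescence | Read-out: Percent of IL-6-only median luminescence | Benchmarks: IL-6-only wells as 100% reference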
APP 5'UTR act – APP 5'UTR luciferase reporter activation | SH-SY5Y APP 5'UTR luciferase reporter, luminescence; zero percent = DMSO vehicle wells | activation, % at 2 µM | hit rate 1% among 190,000;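 active = activation above a set limit, based on mean plus 3 SD of controls, cut at about 140% in these data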
STAT3 act-2 – confirmation of STAT3 signaling activators; hit rate 64% among 1,200; potentiation (% of control), % at 5.7 µM; U3A STAT3-luciferase reporter, IL-6 potentiation, luminescence; U3A cells lack STAT1; 100 means same as IL-6 alone; AID 1267; shares compounds with STAT3 act-1;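 active = percent activation of the STAT3 luciferase reporter above a set limit taken from the earlier primary screen, cut at about 130% in these data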
NFkB act STAT3ct – activates NF-kappaB, counter-screen to STAT3 activators; shares compounds with STAT3 act-1; human cells, NF-kappaB reporter activation; activation (% of control), % at 5.7 µM; hit rate 11% among 1,200; in the data active = activation above about 120%;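 note: reporter induced by TNF-alpha stimulation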
STAT1 act-2 – counter-screen for STAT3 activators: STAT1 activation | shares compounds with STAT3 act-1 | NIH 3T3 STAT1-luciferase reporter, IFN-gamma, luminescence | activation (% of control), % at 5.7 µM | hit rate 13% among 1,200;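 active = activation above the solvent-only control well mean plus 3 SD, set per screening run, cut at about 120% in these data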
Large screens that a line does not name were inactive (follow-up assays come after a bar, where shown).

COC(=O)/C=C1\OC(c2ccccc2)=CC1=O	none
O=C(/C(=C(\[O-])c1ccccc1)[n+]1ccc2ccccc2c1)c1ccc(Cl)cc1	STAT3 act-1 151.7 | STAT3 act-2 155.8 | NFkB act STAT3ct inactive | STAT1 act-2 inactive
Cc1cccc(Nc2nc(N3CCCC3)nc(N3CCCC3)n2)c1	none
COc1ccc(-c2cn3c(C)c(C(=O)N4CCCc5ccccc54)sc3n2)cc1	none (no result: NF-kB neuron act)
CN(C)S(=O)(=O)c1cccc(C(=O)N2CCc3ccccc32)c1	STAT3 act-1 147.8 | STAT3 act-2 inactive | NFkB act STAT3ct inactive | STAT1 act-2 inactive
NS(=O)(=O)c1ccc(NC(=S)Nc2nn(Cc3ccc(Cl)cc3Cl)cc2Cl)cc1	none
CC(C)c1cc(C(C)C)c(S(=O)(=O)NNC(=O)c2ccncc2)c(C(C)C)c1	none
Cc1coc(NC(=O)CSc2nc(-c3ccc(Cl)cc3)cc(C(F)(F)F)c2C#N)n1	STAT3 act-1 138 | STAT3 act-2 inactive | NFkB act STAT3ct inactive | STAT1 act-2 inactive
Oc1ccc(Br)cc1-c1cc(-c2ccco2)[nH]n1	STAT3 act-1 136 | STAT3 act-2 inactive | NFkB act STAT3ct inactive | STAT1 act-2 inactive
O=C(N/N=C/c1cccs1)c1cc(-c2ccncc2)nc2ccccc12	STAT3 act-1 138.4 | STAT3 act-2 inactive | NFkB act STAT3ct 125.1 | STAT1 act-2 inactive
O=C(Nc1nnc(Cc2ccccc2)s1)c1ccco1	none
Cc1ccc(Sc2cnn(-c3ccccc3)c(=O)c2Cl)cc1	STAT3 act-1 141.5 | STAT3 act-2 133.3 | NFkB act STAT3ct inactive | STAT1 act-2 inactive
Cc1cccc(C)c1N(CC(=O)NCc1ccc(F)cc1)C(=O)c1csnn1	none
C=CCn1cccc(C(=O)Nc2cc(OC)ccc2OC)c1=O	none
COc1ccc(C(=O)NNC2CC(=O)N(Cc3ccc(Cl)cc3)C2=O)cc1OC (stereo unspecified)	none
O=c1oc2ccccc2cc1-c1csc(Cc2nc(-c3ccc(Cl)cc3)cs2)n1	none
O=C(CSc1ccc(-c2ccco2)nn1)NCc1ccccc1	none
CNc1nc(-c2c[nH]c3ccccc23)cs1	STAT3 act-1 160.6 | STAT3 act-2 152.0 | NFkB act STAT3ct inactive | STAT1 act-2 inactive
Cc1ccc(OCC(=O)NCc2cccs2)c([N+](=O)[O-])n1	none
O=C(O)c1cc(Cl)c2ccccc2c1O	STAT3 act-1 139 | STAT3 act-2 inactive | NFkB act STAT3ct inactive | STAT1 act-2 inactive
Cc1ccc(S(=O)(=O)Nc2cc(C(C(=O)OC(C)C)C(=O)C(F)(F)F)c(O)c3ccccc23)c(C)c1 (stereo unspecified)	STAT3 act-1 138.2 | STAT3 act-2 inactive | NFkB act STAT3ct inactive | STAT1 act-2 inactive
COc1ccc2[nH]c(=O)c3c(c2c1)OC(C)(C)C=C3	STAT3 act-1 137 | STAT3 act-2 inactive | NFkB act STAT3ct inactive | STAT1 act-2 inactive
O=C(CN1CCCC1)Nc1ccc([N+](=O)[O-])cc1	none
C=CCNc1cc(N2CCCC2)ccc1[N+](=O)[O-]	none
CCC1(C)Cc2nc3sc(C(=O)O)c(N)c3cc2CO1 (stereo unspecified)	none
O=C(/C(=C(\[O-])c1ccccc1)[n+]1ccc2ccccc2c1)c1ccccc1	STAT3 act-1 137.5 | STAT3 act-2 150.8 | NFkB act STAT3ct inactive | STAT1 act-2 inactive
CCCc1nnc(NC(=O)Cn2c(=O)oc3cc(Br)ccc32)s1	none
CC(C)Cc1cc(C(=O)N2CCC(N3CCC(C(=O)NC4CC4)CC3)CC2)n[nH]1	none
COc1ccnc(Nc2ccc(C)c(C)c2)c1C#N	STAT3 act-1 143 | STAT3 act-2 inactive | NFkB act STAT3ct inactive | STAT1 act-2 inactive
Cn1c(Sc2ccc(Cl)cc2)c(C=O)c2ccccc21	STAT3 act-1 170 | STAT3 act-2 140 | NFkB act STAT3ct inactive | STAT1 act-2 inactive
COc1ccc(C2c3[nH]c4ccccc4c3CCN2C(=O)c2cn3ccccc3n2)c(F)c1 (stereo unspecified)	STAT3 act-1 161.0 | STAT3 act-2 159.0 | NFkB act STAT3ct inactive | STAT1 act-2 inactive
Clc1ncccc1-c1nnn(-c2ccccc2Br)n1	none (no result: STAT3 blocker, STAT3 act-1)
Cn1c(-c2cc(Br)ccc2O)n[nH]c1=S	none
CCOc1cccc(NC(=O)Cc2cccs2)c1	none
Cc1nn(C)cc1C(C)NCc1c(C(=O)N2CCCCCCC2)nc2ccc(Cl)cn12 (stereo unspecified)	none
NNC(=O)c1cc(-c2ccco2)[nH]n1	none
COc1cccc(-c2nnc3n2N=C(C(C)(C)C)CS3)c1	STAT3 act-1 204 | STAT3 act-2 184 | NFkB act STAT3ct inactive | STAT1 act-2 inactive
O=C(c1ccccc1)c1nn(-c2ccc(Cl)cc2)cc1C(=O)c1cc2ccccc2oc1=O	STAT3 act-1 136 | STAT3 act-2 inactive | NFkB act STAT3ct inactive | STAT1 act-2 inactive
O=C(Oc1c(Cl)cc(Cl)c2ccccc12)N1CCCC1	STAT3 act-1 143.2 | STAT3 act-2 150.9 | NFkB act STAT3ct inactive | STAT1 act-2 inactive
CCCOc1ccc(-c2nc(OC)c3ccccc3n2)cc1	STAT3 act-1 142 | STAT3 act-2 152 | NFkB act STAT3ct inactive | STAT1 act-2 inactive
COc1cc(/C=N/Nc2snc(SC)c2C#N)ccc1O	STAT3 act-1 148.3 | STAT3 act-2 135.6 | NFkB act STAT3ct inactive | STAT1 act-2 inactive
O=C(Nc1ccc(N2CCOCC2)cc1)c1ccncc1	none
Cc1ccnc(NC(=O)CCC(=O)N(CC(=O)NCc2ccccc2)c2ccc3c(c2)OCO3)c1	STAT3 act-1 149 | STAT3 act-2 144 | NFkB act STAT3ct inactive | STAT1 act-2 inactive
Nc1nc(-c2ccc(Cl)cc2)nn1C(=O)c1cccs1	STAT3 act-1 146 | STAT3 act-2 145 | NFkB act STAT3ct inactive | STAT1 act-2 inactive
Oc1ccccc1/C=N/n1c2ccccc2c2ccccc21	STAT3 act-1 147 | STAT3 act-2 137 | NFkB act STAT3ct inactive | STAT1 act-2 inactive
COCc1cc(=O)n2c(-c3ccccc3OC)n[nH]c2n1	STAT3 act-1 144.5 | STAT3 act-2 159.4 | NFkB act STAT3ct inactive | STAT1 act-2 inactive
